Reference: ChEMBL document CHEMBL3259528, “Exploring 5-nitrofuran derivatives against nosocomial pathogens: synthesis, antimicrobial activity and chemometric analysis” (2014)
Converted amounts (≈) assume the structure as drawn. The source made the active and inactive calls. The calls are words filed in the database; no cut-off is given here.

What was measured:
Klebsiella pneumoniae = assay: Antimicrobial activity against Klebsiella pneumoniae ATCC 700603 at 128 uM after 24 to 48 hrs by two-fold broth microdilution method; format: functional, organism-based
Method in brief: (§1)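 Antibacterial microdilution in CAMH, inoculum 0.5 McFarland diluted in saline/CAMH, 35 °C for 18 h, with further reads at 24 and 48 h. Activity is scored at the maximum tested concentration, 128 µM. Triplicate.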

Enterobacter cloacae = assay: Antimicrobial activity against Enterobacter cloacae ATCC 23355 at 128 uM after 24 to 48 hrs by two-fold broth microdilution method; format: functional, organism-based; method in brief: as §1
Staphylococcus aureus [1] = assay: Antimicrobial activity against Staphylococcus aureus ATCC 29213 after 18 hrs by modified broth microdilution method; format: functional
Method in brief: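 PGI90, the concentration giving 90% growth inhibition, fitted with an exponential growth curve from at least seven concentrations of the MIC assay. Inhibition % = [(Ac − Ap)/Ac] × 100 from A620 of drug-free control versus drug-treated culture. Checked by a modified broth microdilution (Phase 2).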

Serratia marcescens = assay: Antimicrobial activity against Serratia marcescens ATCC 14576 at 128 uM after 24 to 48 hrs by two-fold broth microdilution method; format: functional, organism-based; method in brief: as §1
Enterococcus faecalis = assay: Antimicrobial activity against Enterococcus faecalis ATCC 29212 after 24 to 48 hrs by two-fold broth microdilution method; format: functional
Candida albicans [2] = assay: Antimicrobial activity against Candida albicans ATCC 537Y at 64 uM after 48 hrs by two-fold broth microdilution method; format: functional, organism-based
Method in brief: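 Single top concentration of the antifungal microdilution: RPMI 1640, inoculum 0.5 McFarland diluted in saline/RPMI, 35 °C for 48 h. Activity is judged at the highest tested level, 64 µM. Run in triplicate.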

Staphylococcus aureus [3] = assay: Antimicrobial activity against Staphylococcus aureus ATCC 29213 after 24 to 48 hrs by two-fold broth microdilution method; format: functional
Escherichia coli [4] = assay: Antimicrobial activity against Escherichia coli ATCC 25922 at 128 uM after 24 to 48 hrs by two-fold broth microdilution method; format: functional, organism-based; method in brief: as §1
Candida albicans [5] = assay: Antimicrobial activity against Candida albicans ATCC 537Y after 48 hrs by two-fold broth microdilution method; format: functional
Method in brief: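 Two-fold serial dilutions in RPMI 1640 per CLSI M27-A2. Stocks in DMSO/RPMI 1:20 v/v. Test range 1.0–64 µM. Inoculum set to 0.5 McFarland, then diluted in saline and RPMI 1640. Plates held at 35 °C for 48 h. MIC is the lowest concentration giving prominent growth reduction. Run in triplicate.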

Escherichia coli [6] = assay: Antimicrobial activity against Escherichia coli ATCC 25922 after 24 to 48 hrs by two-fold broth microdilution method; format: functional

SMILES | Activity (Klebsiella pneumoniae) | Activity (Enterobacter cloacae) | log(1/MIC>90) (Staphylococcus aureus [1]) | Activity (Serratia marcescens) | MIC (Enterococcus faecalis) [µM] | MIC90 (Enterococcus faecalis) [µM] | Activity (Candida albicans [2]) | MIC (Staphylococcus aureus [3]) [µM] | MIC90 (Staphylococcus aureus [3]) [µM] | Activity (Escherichia coli [4]) | MIC (Candida albicans [5]) [µM] | MIC90 (Candida albicans [5]) [µM] | MIC (Escherichia coli [6]) [µM] | MIC90 (Escherichia coli [6]) [µM]
CCOc1ccc(C(=O)N/N=C/c2ccc([N+](=O)[O-])o2)cc1 | inactive | inactive | 5.43 | inactive | 32 (≈ 9.7 µg/mL) | 34.9 (≈ 10.6 µg/mL) | inactive | 2 (≈ 0.607 µg/mL) | 3.7 (≈ 1.12 µg/mL) | inactive | – | – | – | –
Cc1ccc(C(=O)N/N=C/c2ccc([N+](=O)[O-])o2)cc1 | inactive | inactive | 4.97 | inactive | 8 (≈ 2.19 µg/mL) | 14.2 (≈ 3.87 µg/mL) | – | 8 (≈ 2.19 µg/mL) | 9.42 (≈ 2.57 µg/mL) | inactive | 32 (≈ 8.74 µg/mL) | 58.3 (≈ 15.9 µg/mL) | – | –
CC(=O)N1N=C(c2ccc(F)cc2)OC1c1ccc([N+](=O)[O-])o1 (configuration not stated) | inactive | inactive | 5.07 | inactive | 64 (≈ 20.4 µg/mL) | 97.3 (≈ 31.1 µg/mL) | – | 8 (≈ 2.55 µg/mL) | 8.43 (≈ 2.69 µg/mL) | – | 32 (≈ 10.2 µg/mL) | 43.1 (≈ 13.8 µg/mL) | 64 (≈ 20.4 µg/mL) | 91 (≈ 29.1 µg/mL)
CC(=O)N1N=C(c2ccccc2)OC1c1ccc([N+](=O)[O-])o1 (configuration not stated) | inactive | inactive | 5.05 | inactive | 32 (≈ 9.64 µg/mL) | 52.9 (≈ 15.9 µg/mL) | – | 4 (≈ 1.21 µg/mL) | 8.93 (≈ 2.69 µg/mL) | inactive | 8 (≈ 2.41 µg/mL) | 15.8 (≈ 4.77 µg/mL) | – | –
COc1ccc(C(=O)N/N=C/c2ccc([N+](=O)[O-])o2)cc1 | inactive | inactive | 5.39 | inactive | 8 (≈ 2.31 µg/mL) | 14.6 (≈ 4.23 µg/mL) | – | 4 (≈ 1.16 µg/mL) | 4.11 (≈ 1.19 µg/mL) | – | 32 (≈ 9.26 µg/mL) | 54.6 (≈ 15.8 µg/mL) | 32 (≈ 9.26 µg/mL) | 84 (≈ 24.3 µg/mL)
O=C(N/N=C/c1ccc([N+](=O)[O-])o1)c1ccc(Cl)c(Cl)c1 | inactive | inactive | 5.5 | inactive | 32 (≈ 10.5 µg/mL) | 59.7 (≈ 19.6 µg/mL) | – | 4 (≈ 1.31 µg/mL) | 7.49 (≈ 2.46 µg/mL) | – | 16 (≈ 5.25 µg/mL) | 32.2 (≈ 10.6 µg/mL) | 64 (≈ 21 µg/mL) | 85 (≈ 27.9 µg/mL)
CC(=O)N1N=C(c2ccc(I)cc2)OC1c1ccc([N+](=O)[O-])o1 (configuration not stated) | inactive | inactive | 5.13 | inactive | – | – | inactive | 4 (≈ 1.71 µg/mL) | 6.29 (≈ 2.69 µg/mL) | inactive | – | – | – | –
CC(C)(C)c1ccc(C(=O)N/N=C/c2ccc([N+](=O)[O-])o2)cc1 | inactive | inactive | 5.28 | inactive | 32 (≈ 10.1 µg/mL) | 59.8 (≈ 18.9 µg/mL) | inactive | 4 (≈ 1.26 µg/mL) | 5.28 (≈ 1.66 µg/mL) | inactive | – | – | – | –
CCCc1ccc(C2=NN(C(C)=O)C(c3ccc([N+](=O)[O-])o3)O2)cc1 (configuration not stated) | inactive | inactive | 4.81 | inactive | – | – | – | 8 (≈ 2.75 µg/mL) | 15.4 (≈ 5.28 µg/mL) | inactive | 32 (≈ 11 µg/mL) | 46 (≈ 15.8 µg/mL) | – | –
CCCCOc1ccc(C2=NN(C(C)=O)C(c3ccc([N+](=O)[O-])o3)O2)cc1 (configuration not stated) | inactive | inactive | 4.77 | inactive | – | – | – | 16 (≈ 5.97 µg/mL) | 16.9 (≈ 6.3 µg/mL) | – | 32 (≈ 11.9 µg/mL) | 41 (≈ 15.3 µg/mL) | 64 (≈ 23.9 µg/mL) | 77.9 (≈ 29.1 µg/mL)
CCCCc1ccc(C2=NN(C(C)=O)C(c3ccc([N+](=O)[O-])o3)O2)cc1 (configuration not stated) | inactive | inactive | 4.73 | inactive | – | – | inactive | 16 (≈ 5.72 µg/mL) | 18.5 (≈ 6.6 µg/mL) | inactive | – | – | – | –
CCC(C)n1ncn(-c2ccc(N3CCN(c4ccc(OCC5COC(Cn6cncn6)(c6ccc(Cl)cc6Cl)O5)cc4)CC3)cc2)c1=O (configuration not stated) [ITRACONAZOLE] | – | – | – | – | – | – | – | – | – | – | < 20 | – | – | –
CCc1ccc(C2=NN(C(C)=O)C(c3ccc([N+](=O)[O-])o3)O2)cc1 (configuration not stated) | inactive | inactive | 4.99 | inactive | – | – | – | 8 (≈ 2.63 µg/mL) | 10.2 (≈ 3.34 µg/mL) | inactive | 32 (≈ 10.5 µg/mL) | 48.2 (≈ 15.9 µg/mL) | – | –
Cc1cc(NS(=O)(=O)c2ccc(N)cc2)no1 [SULFAMETHOXAZOLE] | – | – | – | inactive | – | – | – | – | – | – | – | – | 16 (≈ 4.05 µg/mL) | –
O=C(N/N=C/c1ccc([N+](=O)[O-])o1)c1ccccc1 | inactive | inactive | 5.28 | inactive | 32 (≈ 8.3 µg/mL) | 58.8 (≈ 15.2 µg/mL) | – | 4 (≈ 1.04 µg/mL) | 5.27 (≈ 1.37 µg/mL) | – | 32 (≈ 8.3 µg/mL) | 60.3 (≈ 15.6 µg/mL) | 16 (≈ 4.15 µg/mL) | 30.4 (≈ 7.89 µg/mL)
O=C(N/N=C/c1ccc([N+](=O)[O-])o1)c1ccc(C(F)(F)F)cc1 | inactive | inactive | 5.36 | inactive | 32 (≈ 10.5 µg/mL) | 60.9 (≈ 19.9 µg/mL) | – | 4 (≈ 1.31 µg/mL) | 4.34 (≈ 1.42 µg/mL) | – | 32 (≈ 10.5 µg/mL) | 47.8 (≈ 15.6 µg/mL) | 64 (≈ 20.9 µg/mL) | 92.2 (≈ 30.2 µg/mL)
O=C(N/N=C/c1ccc([N+](=O)[O-])o1)c1ccc(Cl)cc1Cl | inactive | inactive | 5.13 | inactive | 32 (≈ 10.5 µg/mL) | 58.7 (≈ 19.3 µg/mL) | – | 4 (≈ 1.31 µg/mL) | 4.83 (≈ 1.58 µg/mL) | – | 32 (≈ 10.5 µg/mL) | 48 (≈ 15.8 µg/mL) | 64 (≈ 21 µg/mL) | 87.7 (≈ 28.8 µg/mL)
CC(=O)N1N=C(c2ccc(C)cc2)OC1c1ccc([N+](=O)[O-])o1 (configuration not stated) | inactive | inactive | 4.91 | inactive | – | – | – | 8 (≈ 2.52 µg/mL) | 12.2 (≈ 3.85 µg/mL) | inactive | 32 (≈ 10.1 µg/mL) | 49.9 (≈ 15.7 µg/mL) | – | –
O=C(N/N=C/c1ccc([N+](=O)[O-])o1)c1ccc(Cl)cc1 | inactive | inactive | 5.26 | inactive | 32 (≈ 9.4 µg/mL) | 40.7 (≈ 12 µg/mL) | – | 4 (≈ 1.17 µg/mL) | 5.52 (≈ 1.62 µg/mL) | – | 32 (≈ 9.4 µg/mL) | 53 (≈ 15.6 µg/mL) | 64 (≈ 18.8 µg/mL) | 102 (≈ 30 µg/mL)
CCc1ccc(C(=O)N/N=C/c2ccc([N+](=O)[O-])o2)cc1 | inactive | inactive | 5.43 | inactive | 64 (≈ 18.4 µg/mL) | 69.1 (≈ 19.9 µg/mL) | – | 4 (≈ 1.15 µg/mL) | 3.68 (≈ 1.06 µg/mL) | – | 32 (≈ 9.19 µg/mL) | 54 (≈ 15.5 µg/mL) | 64 (≈ 18.4 µg/mL) | 110 (≈ 31.7 µg/mL)
COc1ccc(C2=NN(C(C)=O)C(c3ccc([N+](=O)[O-])o3)O2)cc1 (configuration not stated) | inactive | inactive | 4.96 | inactive | – | – | inactive | 8 (≈ 2.65 µg/mL) | 10.9 (≈ 3.6 µg/mL) | inactive | – | – | – | –
